Measurements taken from ChEMBL document CHEMBL1142014, “Synthesis and activity of 4,5-diarylimidazoles as human CB1 receptor inverse agonists” (Bioorg Med Chem Lett, 2005).

Legend:
Cannabinoid receptor 1 [1] = biological target: T1, Cannabinoid receptor 1 (Homo sapiens, UniProt P21554); assay: biochemical; format: cell-based, CHO
[2] = Normalised area under the concentration time curve in rat; format: ADME
Summary of the method: (§1)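 Male Sprague–Dawley rats dosed 1.0 mg/kg iv via an implanted cannula (n = 1 or 2) and 2.0 mg/kg po by gavage (n = 3). Both doses were formulated at 1 mg/mL in TWEEN 80:EtOH:water (10:23:67). Plasma drug levels were measured by LC–MS/MS after protein precipitation, and PK parameters were derived. AUC was normalised to dose.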

[3] = Oral bioavailability in rat; format: ADME, organism-based; conditions: in vivo
Summary of the method: as §1

[4] = Half life in rat; format: ADME; conditions: in vivo
Summary of the method: as §1

Cannabinoid receptor 1 [5] = biological target: T1, Cannabinoid receptor 1; assay: Effective concentration against human recombinant cannabinoid receptor type 1 expressed in Chinese Hamster Ovary (CHO) cells; format: cell-based
Summary of the method: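 Functional assay on recombinant human CB1 receptor expressed in CHO cells, run in the presence of forskolin.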

[6] = Plasma clearance in rat; format: ADME, organism-based; conditions: read-out: Clp
Summary of the method: as §1

[7] = Volume distribution at steady state in rat; format: ADME, organism-based; conditions: in vivo, read-out: Vdss
Summary of the method: as §1

[8] = Brain-to-plasma ratio after 1 hr in rat; format: ADME
Summary of the method: (§2)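 Male Sprague-Dawley rats given 1.0 mg/kg iv by tail vein, formulated at 1 mg/mL in TWEEN 80:EtOH:water (10:23:67). Sampled at 0.25, 1, 2 and 4 h (n = 3 per time point). Plasma and brain levels measured by LC–MS/MS and expressed as the brain/plasma ratio.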

[9] = Brain-to-plasma ratio after 2 hrs in rat; format: ADME
Summary of the method: as §2

[10] = (§3) Brain-to-plasma ratio after 4 hrs in rat; format: ADME
Summary of the method: as §2

[11] = Brain-to-plasma ratio after 0.25 hrs in rat; format: ADME
Summary of the method: as §2

[12] = as §3; format: ADME, cell-free; conditions: read-out: B/P
Summary of the method: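 Male Sprague-Dawley rats were given 1.0 mg/kg iv via the tail vein, formulated at 1 mg/mL in TWEEN 80:EtOH:water (10:23:67). Three rats were used at each time point (0.25, 1, 2 and 4 h). Brain and plasma concentrations were measured by LC–MS/MS, and the brain-to-plasma ratio was taken at each time.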

T1 sequence (P21554 whole entry): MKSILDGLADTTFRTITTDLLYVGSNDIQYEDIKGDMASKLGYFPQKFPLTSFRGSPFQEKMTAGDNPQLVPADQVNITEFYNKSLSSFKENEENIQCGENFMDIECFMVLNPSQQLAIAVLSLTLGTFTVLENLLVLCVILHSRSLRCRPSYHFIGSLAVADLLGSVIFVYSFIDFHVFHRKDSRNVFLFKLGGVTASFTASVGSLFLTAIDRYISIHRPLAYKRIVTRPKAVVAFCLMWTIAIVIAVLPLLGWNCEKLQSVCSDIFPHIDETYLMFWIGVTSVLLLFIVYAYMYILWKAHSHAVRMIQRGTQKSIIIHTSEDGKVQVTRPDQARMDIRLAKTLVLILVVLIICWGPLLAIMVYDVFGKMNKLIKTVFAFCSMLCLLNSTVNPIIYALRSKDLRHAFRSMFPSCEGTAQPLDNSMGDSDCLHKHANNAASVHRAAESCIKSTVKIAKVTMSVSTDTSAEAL

Row | SMILES | IC50 (Cannabinoid receptor 1 [1]) [nM] | further results
1 | O=C(NC1CCCCC1)c1nc(-c2ccc(Cl)cc2)c(-c2ccc(Cl)cc2)o1 | 500 | –
2 | Cn1c(C(=O)NC2CCCCC2)nc(-c2ccc(Cl)cc2Cl)c1-c1ccc(Cl)cc1 | 4 | AUC nom [2]: 1.8 µM·kg·h/mg; bioavailability [3]: 30%; half-life [4]: 1.9 h; EC50 (Cannabinoid receptor 1 [5]): 18 nM; clearance [6]: 20 mL/min/kg; Vd [7]: 1.9 L/kg; Kp at 1 h [8]: 2.1; Kp at 2 h [9]: 1.3; Kp at 4 h [10]: 2.6; Kp at 0.25 h [11]: 0.8
3 | CCn1c(C(=O)NC2CCCCC2)nc(-c2ccc(Cl)cc2Cl)c1-c1ccc(Cl)cc1 | 4.1 | –
4 | Cn1c(C(=O)NN2CCCCC2)nc(-c2ccc(Cl)cc2Cl)c1-c1ccc(Cl)cc1Cl | 16 | –
5 | Cn1c(C(=O)NN2CCCCC2)nc(-c2ccc(Cl)cc2)c1-c1ccc(Cl)cc1Cl | 190 | –
6 | CCCCCCNC(=O)c1nc(-c2ccc(Cl)cc2)c(-c2ccc(Cl)cc2)n1C | 540 | –
7 | Cn1c(C(=O)N2CCCCC2)nc(-c2ccc(Cl)cc2)c1-c1ccc(Cl)cc1 | 1100 | –
8 | Cn1c(C(=O)NC2CCCCCC2)nc(-c2ccc(Cl)cc2Cl)c1-c1ccc(Cl)cc1 | 8 | –
9 | O=C(NC1CCCCC1)c1nc(-c2ccc(Cl)cc2Cl)c(-c2ccc(Cl)cc2Cl)o1 | 70 | –
10 | Cc1ccc(-c2nc(C(=O)NC3CCCCC3)n(C)c2-c2ccc(C)cc2)cc1 | 900 | –
11 | O=C(NN1CCCCC1)c1nc(-c2ccc(Cl)cc2)c(-c2ccc(Cl)cc2Cl)o1 | 470 | –
12 | O=C(NC1CCCCC1)c1nc(-c2ccc(Cl)cc2)c(-c2ccc(Cl)cc2Cl)o1 | 1000 | –
13 | CN(C(=O)c1nc(-c2ccc(Cl)cc2Cl)c(-c2ccc(Cl)cc2)n1C)C1CCCCC1 | 70 | –
14 | Cn1c(C(=O)NC(C)(C)C)nc(-c2ccc(Cl)cc2)c1-c1ccc(Cl)cc1 | 900 | –
15 | O=C(NN1CCCCC1)c1nc(-c2ccc(Cl)cc2Cl)c(-c2ccc(Cl)cc2Cl)o1 | 200 | –
16 | O=C(NN1CCCCC1)c1nc(-c2ccc(Cl)cc2Cl)c(-c2ccc(Cl)cc2)o1 | 260 | –
17 | O=C(NC1CCCCC1)c1nc(-c2ccc(Cl)cc2Cl)c(-c2ccc(Cl)cc2)o1 | 80 | –
18 | O=C(NN1CCCCC1)c1nc(-c2ccc(Cl)cc2)c(-c2ccc(Cl)cc2)[nH]1 | 6000 | –
19 | Cn1c(C(=O)NN2CCCCC2)nc(-c2ccccc2)c1-c1ccccc1 | 1900 | –
20 | Cn1c(C(=O)NC2CCCC2)nc(-c2ccc(Cl)cc2Cl)c1-c1ccc(Cl)cc1 | 17 | –
21 | Cn1c(C(=O)NC2CCCCC2)nc(-c2ccc(Cl)cc2Cl)c1-c1ccc(Cl)cc1Cl | 5.2 | –
22 | Cn1c(C(=O)NN2CCCCC2)nc(-c2ccc(Cl)cc2)c1-c1ccc(Cl)cc1 | 260 | EC50 (Cannabinoid receptor 1 [5]): 100 nM
23 | Cn1c(C(=O)N2CCCCC2)nc(-c2ccccc2)c1-c1ccccc1 | 19000 | –
24 | Cn1c(C(=O)Nc2ccccc2)nc(-c2ccc(Cl)cc2Cl)c1-c1ccc(Cl)cc1 | 60 | –
25 | Cn1c(C(=O)NC2CCCCC2)nc(-c2ccc(Cl)cc2)c1-c1ccc(Cl)cc1 | 450 | EC50 (Cannabinoid receptor 1 [5]): 500 nM
26 | Cn1c(C(=O)NC2CCCCC2)nc(-c2ccc(Cl)cc2)c1-c1ccc(Cl)cc1Cl | 46 | –
27 | Cn1c(C(=O)NN2CCCCC2)nc(-c2ccc(Cl)cc2Cl)c1-c1ccc(Cl)cc1 | 6.1 | AUC nom [2]: 1.3 µM·kg·h/mg; bioavailability [3]: 50%; half-life [4]: 2.4 h; EC50 (Cannabinoid receptor 1 [5]): 5 nM; Kp at 4 h [12]: 3.4; clearance [6]: 28 mL/min/kg; Vd [7]: 3.7 L/kg; Kp at 1 h [8]: 3.6; Kp at 2 h [9]: 2.9; Kp at 0.25 h [11]: 3
